Results: PubChem BioAssay
Results filed as inconclusive are left out.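 Rule for the calls, unless noted: active = RAM network inhibition above 8.4% in each of two replicates, 3 SD over the compound average; inconclusive = above 8.4% inhibition in only one replicate; inactive = 8.4% inhibition or less in each replicate.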

How the values were obtained:
[1] = OD615 S. cerevisiae growth inhibition, permissive medium, pilot counter-assay, permissive growth control for S. cerevisiae lifespan shortening project (AID 705;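 active = growth inhibition above 25% in both replicates, a cutoff set 3 SD above the mean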); conditions: OD615, 24 h, at 10 µM, stronger effect = higher value
In short: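 Material: engineered DeaD yeast; compound dosing: one dose 10 µM, DMSO 0.25% final; measure: yeast growth inhibition indicated by reduced 24 h OD615; detection: OD615 turbidity read; incubation: cells pre-grown 4 h, then 24 h compound exposure, 30 °C humidified; medium: permissive synthetic complete medium with raffinose and galactose carbon sources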

[2] = Restrictive medium S. cerevisiae growth inhibition, OD615, pilot screen of yeast lifespan reduction project, restrictive growth control (AID 706;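 active = growth inhibition above a set limit, 3 SD over mean compound inhibition, in both replicates, cut at about 43% in these data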;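 note: modified DeaD lifespan yeast strain shifted to restrictive glucose medium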); conditions: OD615, 48 h, at 10 µM, stronger effect = higher value
In short: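 material = engineered S. cerevisiae DeaD strain | medium = glucose-based CSMM-D restrictive medium | times = 4 h pre-incubation, 48 h exposure at 30 °C | technique = OD615 absorbance reading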

[3] = viability gain of MRP-1-high H69AR cells under doxorubicin, pilot screen, MRP-1 activator project, CellTiter-Glo, duplicate (AID 807;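 active = viability increase at or above a cutoff of the median across tested compounds plus 3 SD, cut at about 8.5% in these data, passing the limit was not always enough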;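 note: compound pretreatment 18-22 h then 72 h combined with doxorubicin; 0% = doxorubicin alone and 100% = vehicle without doxorubicin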); conditions: H69AR viability with doxorubicin, CellTiter-Glo luminescence; at 10 µM; stronger effect = higher value
[4] = growth suppression of beta-catenin knockout HCT116, pilot screen, human colon tumor cells (AID 823;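 active = cell viability at or below a set limit in both duplicate runs, the limit being the all-compound median minus 4 SD, cut at about 23% in these data, passing the limit was not always enough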;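 note: 0% = wells killed by 20 µM Hyamine and 100% = untreated DMSO cell wells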); conditions: CellTiter-Glo, 60 h, at 10 µM, stronger effect = lower value
[5] = growth suppression of PTEN-deleted HCT116, pilot screen, cell-based, HCT116 clonal line, CellTiter-Glo (AID 824;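 active = viability at or below 27.92% in each of two runs, the all-compound median minus 4 SD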;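 note: 0% = 20 µM Hyamine control and 100% = vehicle cell control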); conditions: 60 h, at 10 µM, stronger effect = lower value
[6] = inhibitors of the yeast RAM network, pilot screen, dse1pr::URA3 reporter, 5-FOA selection (AID 869;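 active = inhibition over a set limit, the all-compound mean plus 3 SD, in both replicate runs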;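 note: 0% = DMSO wells with no growth and 100% = 10 µM 1-NA-PP1 with full growth; RAM network block rescues cells from 5-FOA so hits raise OD615 growth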); conditions: S. cerevisiae dse1pr::URA3 5-FOA growth, OD615, 2 d; at 10 µM; stronger effect = higher value; strain carries analog-sensitive mutant Cbk1 kinase
[7] = RAM signaling pathway blockade in yeast – S. cerevisiae, Pdr1DBD-CYC8 efflux-inhibited sensitized strain, primary screen (AID 1298);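 note: 0% = DMSO untreated cells without growth and 100% = 10 µM 1-NA-PP1 full growth; higher means more yeast growth rescued from 5-FOA killing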; conditions: S. cerevisiae cbk1-as DSE1-URA3 strain, 5-FOA growth OD615, 2 d; at 50 µM; stronger effect = higher value

COc1ccc(-c2cn3c(C)c(C(=O)N4CCN(c5ccccc5)CC4)sc3n2)cc1
inactive: growth inhibition [1] -0.58% | growth inhibition [2] -13.6% | viability increase [3] -1.3% | viability [4] 101% | viability [5] 95.6% | inhibition [6] 1.88% | RAM network inhibition [7] 0.88%

Cc1c(Nc2nc3ccccc3nc2N2CCN(c3ccccc3)CC2)c(=O)n(-c2ccccc2)n1C
inactive: growth inhibition [1] -2.84% | growth inhibition [2] -9.73% | viability increase [3] -4.8% | viability [4] 69% | viability [5] 70.6% | inhibition [6] 0.73% | RAM network inhibition [7] 5.41%

CCOc1ccc(NC(=O)N2CCC(n3c(=O)[nH]c4ccccc43)CC2)cc1
inactive: growth inhibition [1] -13.3% | growth inhibition [2] -22% | viability increase [3] 6.11% | viability [4] 83.2% | viability [5] 84.2% | inhibition [6] 1.9% | RAM network inhibition [7] 2.37%

O=c1cc(N2CCOCC2)[nH]c(=O)n1-c1ccc(Cl)cc1
inactive: growth inhibition [1] -5.36% | growth inhibition [2] -6.01% | viability increase [3] -1.67% | viability [4] 105% | viability [5] 97.2% | inhibition [6] 1.17% | RAM network inhibition [7] 1.09%

COc1c(Cl)ccc(Cl)c1C(=O)OCC(=O)O
inactive: growth inhibition [1] -7.06% | growth inhibition [2] -27.7% | viability increase [3] -2.73% | viability [4] 86% | viability [5] 86.9% | inhibition [6] 1.39% | RAM network inhibition [7] 4.54%

CCOC(=O)c1ccc(N2C(=O)CC(SCC(N)C(=O)OCC)C2=O)cc1 (stereo not drawn)
inactive: growth inhibition [1] -4.09% | growth inhibition [2] -7.37% | viability increase [3] -2.49% | viability [4] 102% | viability [5] 85.6% | inhibition [6] 1.47% | RAM network inhibition [7] 3.7%

c1coc(C2Nc3ccccc3-c3nc4ccccc4n32)c1 (stereo not drawn)
inactive: growth inhibition [1] -27.2% | growth inhibition [2] -4.04% | viability increase [3] -4.32% | viability [4] 66.6% | viability [5] 68.1% | inhibition [6] 2.14% | RAM network inhibition [7] 8.31%

CCOC(=O)c1ccccc1NC(=O)CN(c1ccccc1OCC)S(C)(=O)=O
inactive: growth inhibition [1] 2.85% | growth inhibition [2] 1.95% | viability increase [3] -1.57% | viability [4] 96.4% | viability [5] 98% | inhibition [6] 1.1% | RAM network inhibition [7] 2.46%

COc1ccc(C2N3CC4(C)CN2CC(C)(C3)C4=O)cc1OC (stereo not drawn)
inactive: growth inhibition [1] -1.15% | growth inhibition [2] 2.95% | viability increase [3] -0.5% | viability [4] 102% | viability [5] 103% | inhibition [6] 1.67% | RAM network inhibition [7] 0.11%

CC(c1cccnc1)N(C(=O)Nc1ccccc1)C1CCCCC1 (stereo not drawn)
inactive: growth inhibition [1] -1.48% | growth inhibition [2] -10.8% | viability increase [3] -2.35% | viability [4] 92.1% | viability [5] 91.6% | inhibition [6] 1.96% | RAM network inhibition [7] 5.08%

Cc1ccccc1-c1nc(CN2CCC(C(=O)O)CC2)c(C)o1
inactive: growth inhibition [1] 1.1% | growth inhibition [2] -0.365% | viability increase [3] -0.95% | viability [4] 103% | viability [5] 93.9% | inhibition [6] 0% | RAM network inhibition [7] 0.11%

Cc1ccc(S(=O)(=O)NCc2ccco2)cc1C
inactive: growth inhibition [1] -1.9% | growth inhibition [2] -6.06% | viability increase [3] -3.83% | viability [4] 100% | viability [5] 97.2% | inhibition [6] 0.075% | RAM network inhibition [7] 2.42%

O=C(CN1CCN(CC(=O)Nc2ccccn2)CC1)Nc1ccccn1
inactive: growth inhibition [1] -2.54% | growth inhibition [2] -0.335% | viability increase [3] -0.95% | viability [4] 98.6% | viability [5] 97.6% | inhibition [6] 0.705% | RAM network inhibition [7] 6.03%

COc1ccc(N2CCN(C(=O)c3sc4nc(-c5ccc(F)cc5)cn4c3C)CC2)cc1
inactive: growth inhibition [1] -10.6% | growth inhibition [2] -19.7% | viability increase [3] -4.7% | viability [4] 102% | viability [5] 95.6% | inhibition [6] 2.24% | RAM network inhibition [7] 3.45%

CCCCOC(=O)Nc1ccc(S(=O)(=O)Nc2cc(C)nc(C)n2)cc1
inactive: growth inhibition [1] -16.6% | growth inhibition [2] -11.7% | viability increase [3] -1.66% | viability [4] 95.8% | viability [5] 91.6% | inhibition [6] 1% | RAM network inhibition [7] 6.71%

O=C(Cn1cc2c(n1)CCCC2)NCc1cccc(Cl)c1
inactive: growth inhibition [1] 4.46% | growth inhibition [2] 5.37% | viability increase [3] -0.45% | viability [4] 107% | viability [5] 99.3% | inhibition [6] 1.62% | RAM network inhibition [7] 3.09%

CCCN1C(=O)c2cc(C(=O)NCc3cccs3)ccc2C1O (stereo not drawn)
inactive: growth inhibition [1] -5.98% | growth inhibition [2] -16.4% | viability increase [3] -0.99% | viability [4] 107% | viability [5] 96.7% | inhibition [6] 1.94% | RAM network inhibition [7] -0.69%

COc1ccc(-c2nc(-c3ccc(Br)o3)no2)cc1OC
inactive: growth inhibition [1] -7.45% | growth inhibition [2] -17.9% | viability increase [3] -0.69% | viability [4] 86.3% | viability [5] 78.6% | inhibition [6] 0.88% | RAM network inhibition [7] 2.25%

COC(=O)Cn1c(CCC(=O)O)ccc1-c1ccccc1
inactive: growth inhibition [1] -1.1% | growth inhibition [2] -4.95% | viability increase [3] -0.49% | viability [4] 102% | viability [5] 103% | inhibition [6] 0.12% | RAM network inhibition [7] 10.9%

O=C(CCC1CCCC1)N1CCN(C(=O)c2ccco2)CC1
inactive: growth inhibition [1] -5.94% | growth inhibition [2] -2.57% | viability increase [3] -3.59% | viability [4] 86.3% | viability [5] 83.2% | inhibition [6] 1.39% | RAM network inhibition [7] 0.98%

Cc1nc(C)c(C(=O)Nc2ccccc2)s1
inactive: growth inhibition [1] -0.755% | growth inhibition [2] -6.96% | viability increase [3] -0.17% | viability [4] 98.4% | viability [5] 88.3% | inhibition [6] 0.68% | RAM network inhibition [7] 3.02%

CCCS(=O)(=O)n1nc(-c2ccc(OC)cc2OC)cc1N
inactive: growth inhibition [1] -6.52% | growth inhibition [2] -22.5% | viability increase [3] -2.51% | viability [4] 101% | viability [5] 102% | inhibition [6] -0.255% | RAM network inhibition [7] 4.63%

COc1ccc(N2C(=O)C3CCCN3C2c2cccc(OC)c2)cc1 (stereo not drawn)
inactive: growth inhibition [1] 2.15% | growth inhibition [2] -0.935% | viability increase [3] -1.99% | viability [4] 98.9% | viability [5] 104% | inhibition [6] 1.75% | RAM network inhibition [7] -1.67%

CCS(=O)(=O)N1CCN(c2cccc(C)c2C)CC1
inactive: growth inhibition [1] -12.4% | growth inhibition [2] -5.41% | viability increase [3] -1.48% | viability [4] 97.5% | viability [5] 89.3% | inhibition [6] 2.35% | RAM network inhibition [7] 4.29%
